Reference: the array DNA melting data of Ke et al. (doi:10.1101/2024.01.08.574731)

Assays:
[1] = folding enthalpy; higher = less favourable; fluorescence melt of hairpins on a sequencing array, two-state fit; details: sodium 0.088 M
Method in brief: (§1)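 Cy3 fluorescence of library hairpins on a sequenced MiSeq flow cell, with annealed Cy3 and quencher oligos, was imaged in 50 mM Na-HEPES pH 8.0, 25 mM NaCl in 2.5 °C steps up to 60 °C. Signals were normalised to pre-quench Cy3 and to control variants. Melting temperature and folding enthalpy came from bootstrapped two-state fits, inverse-variance combined over four replicates. Fitted temperatures were raised by 9.35 °C to match UV melts.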

[2] = melting temperature; fluorescence melt of hairpins on a sequencing array, two-state fit, raised by 9.35 °C to match UV melts; details: sodium 0.088 M
Method in brief: as §1

| Sequence | folding enthalpy [1] [kcal/mol] | Tm [2] [°C] |
| --- | --- | --- |
| GGAGACGAAAGTCTCTCC ((((((....)))..))) | -9.83 | 54.5 |
| GATCCTCGGAAGGATC ((((((....)))))) | -34.4 | 50.2 |
| GATCCATCGTGGATC ((((((...)))))) | -36.9 | 50.8 |
| GATCAAGAACTTGATC ((((((....)))))) | -38.4 | 49.2 |
| CGAGCCCGGAAACGGTCG (((..(((....)))))) | -20.9 | 37.5 |
| GCGTTCGGAAACGGACGC ((((.((....)).)))) | -40.2 | 64 |
| GATCATCTCAATGATC ((((((....)))))) | -41.6 | 48.9 |
| GGCCAAGCGAAAGCTGCC (((..(((....)))))) | -21.7 | 54.3 |
| GCGATGCGAAAGCAATGC ((..(((....)))..)) | -18.2 | 53.1 |
| GAAGGAGGAAACTTCTTC ((((.((....)).)))) | -35.7 | 46.8 |
| GATTGGCGAAAGCCCATC (((.(((....))).))) | -17 | 38.4 |
| GCATGAGGAAACTTATGC ((((.((....)).)))) | -34.7 | 44.2 |
| GTAGGCGAAAGCCCATAC ((((((....)))..))) | -8.87 | 28.2 |
| GATCCAGAATTGGATC ((((((....)))))) | -34.7 | 57.2 |
| GACAGGCGAAAGCCGTC (((.(((....)))))) | -11.3 | 64.9 |
| GCGTTGCGAAAGCACCGC (((.(((....))).))) | -47.7 | 59.1 |
| GATCCCTGAGGGATC ((((((...)))))) | -34.7 | 59.6 |
| GCAGGCGAAAGCCACTGC ((((((....)))..))) | -15.9 | 48 |
| GATCTACGATTAGATC ((((((....)))))) | -27.4 | 34.9 |
| GATCTAGCGTTAGATC ((((((....)))))) | -31.1 | 39.7 |
| GTTACCGAAAGGTGAAAC ((((((....)))..))) | -9.44 | 27.5 |
| GATCACAGAGGTGATC ((((((....)))))) | -27.4 | 55.9 |
| GGTGACCCGAAAGGGACC (((..(((....)))))) | -14.5 | 38.1 |

| Sequence | folding enthalpy [1] [kcal/mol] | Tm [2] [°C] |
| --- | --- | --- |
| GGGATCGAAAGATTCCCC ((((((....)))..))) | -18.8 | 49.3 |
| CGCGGAGCGTCCGCG ((((((...)))))) | -7.62 | 68.1 |
| GGCTACGAAAGTAGCGCC ((((((....)))..))) | -9.93 | 55.7 |
| GATCTAGGCATAGATC ((((((....)))))) | -36.9 | 48.8 |
| GATCGGGTGCCCGATC ((((((....)))))) | -36.7 | 60.1 |
| GTAATGCGAAAGCAATAC (((.(((....))).))) | -20 | 44.6 |
| GCCTGCGAAAGCAGAGGC ((((((....)))..))) | -17.6 | 60.1 |
| GATCTAGCTCTAGATC ((((((....)))))) | -33.1 | 45.2 |
| GCCATAGGAAACTATGAC (.(((((....))))).) | -18.2 | 34.1 |
| GAGACTGGAAACAGTCCC (.(((((....))))).) | -11 | 44.9 |
| GCGCTTACGAAAGTACGC (((..(((....)))))) | -21.4 | 46.2 |
| GGCGCCGAAAGGCGGGCC ((((((....)))..))) | -9.79 | 60.4 |
| GGTACGCGAAAGCGACC (((.(((....)))))) | -14.9 | 54.8 |
| GGGTTGGAAACAACCC ((((((....)))))) | -38.2 | 64.7 |
| GCTTGCGAAAGCATAAGC ((((((....)))..))) | -19.4 | 47.9 |
| GGTCTACGAAAGTAACC (((.(((....)))))) | -24 | 34.3 |
| GAACCCGAAAGGGTATTC ((((((....)))..))) | -9.47 | 33.2 |
| CGGCCGGAAACGGTTCCG ((((((....)))..))) | -21.6 | 41.1 |
| GCCAAGGGAAACCCTAGC ((.(.((....)).).)) | -17.6 | 28.8 |
| GTAGACCGAAAGGTTTAC (((.(((....))).))) | -27.9 | 48.5 |
| GCTTTCGAAAGAATAAGC ((((((....)))..))) | -21.6 | 33.4 |
| GATTTGGGAAACCAGATC (((.(((....))).))) | -35.9 | 37.7 |
| GGCAAGGGAAACTTTGCC (((((.(....).))))) | -37.7 | 50.1 |

| Sequence | folding enthalpy [1] [kcal/mol] | Tm [2] [°C] |
| --- | --- | --- |
| GTGTTCGAAAGAATTCAC ((((((....)))..))) | -10.3 | 28.8 |
| GCATGTGGAAACGCATGC (((((.(....).))))) | -44.7 | 55.9 |
| GCCTACCGAAAGGTTGGC (((.(((....))).))) | -35.4 | 62.5 |
| GGGCACGAAAGTGTACCC ((((((....)))..))) | -18.4 | 50.3 |
| GCTACTGGAAACGGTAGC (((((.(....).))))) | -37.5 | 50.2 |
| GCCGCGCGAAAGCGAAGC ((..(((....)))..)) | -12.9 | 46 |
| GAAGGCGGAAACGCCCTC ((.((((....)))).)) | -8.85 | 35.1 |
| GGCCTCGAAAGAGTGCC ((((((....))).))) | -37.7 | 58.2 |
| GGATACGAAAGTAGTCC ((((((....))).))) | -20.6 | 40.4 |
| CGTAGGAAACTACG (((((....))))) | -21 | 48.2 |
| GATGTGCGAAAGCAATC (((.(((....)))))) | -11.3 | 38.2 |
| GAATTCCGAAAGGATTC (((.(((....)))))) | -20.2 | 38.4 |
| GATGCCCGAAAGGGATC (((.(((....)))))) | -17.4 | 45 |
| GGGTAGGGAAACCTGCTC (.(.(((....))).).) | -14.8 | 36.5 |
| GGTCCTCGAAAGAGACC (((.(((....)))))) | -31.3 | 48.1 |
| GATCTAGTACTAGATC ((((((....)))))) | -51.4 | 48.7 |
| GATCTGCTCTCAGATC ((((((....)))))) | -36.6 | 48.4 |
| GCATACGGAAACGTATGC (((((((....))))))) | -47.5 | 67.7 |
| GTACCGGAAACGGTAC ((((((....)))))) | -36.6 | 64.7 |
| GCACCCGGAAACGGACGC ((..(((....)))..)) | -19.6 | 38.7 |
| GACGATCCGAAAGGAGTC (((..(((....)))))) | -22.1 | 39.8 |
| GCCACCGGAAACGGTAGC ((.((((....)))).)) | -21.2 | 48.1 |
| GATCCTGATCAGGATC ((((((....)))))) | -39.8 | 56.1 |

| Sequence | folding enthalpy [1] [kcal/mol] | Tm [2] [°C] |
| --- | --- | --- |
| GCAGATGGAAACATTTGC (((.(((....))).))) | -33.7 | 44.5 |
| GATCTCTGCGGAGATC ((((((....)))))) | -43.7 | 55.9 |
| CGCGGATCGCTCCGCG ((((((....)))))) | -28.6 | 69.2 |
| GTTCCGGGAAACCAGAAC ((((.((....)).)))) | -31.7 | 38.7 |
| GGAGCTGGAAACAGCTTC (.(((((....))))).) | -26.4 | 53.1 |
| GATCAGTAGGCTGATC ((((((....)))))) | -42.3 | 52.4 |
| GCGGTAACGAAAGTTCGC (((..(((....)))))) | -26.7 | 47.4 |
| GCGATGCGAAAGCGTTGC ((.(.((....)).).)) | -25.9 | 57.2 |
| GATCGGTGACCCGATC ((((((....)))))) | -36.5 | 55.8 |
| GTCGCCGAAAGGCAAGAC ((((((....)))..))) | -15.4 | 49.8 |
| GCGGCCGACCGC ((((....)))) | -26.7 | 57.6 |
| GTCTATACGAAAGTAGAC (((..(((....)))))) | -21.8 | 36.7 |
| GATCTGTTTACAGATC ((((((....)))))) | -44.4 | 58.6 |
| GTGGTACGAAAGTAACAC (((.(((....))).))) | -40.3 | 58.2 |
| GCATTGCGAAAGCATCGC ((..(((....)))..)) | -11.8 | 52.9 |
| GTCTTCACGAAAGTGGAC (((..(((....)))))) | -14.2 | 31.9 |
| GCTTCGCGAAAGCAAGGC ((.(.((....)).).)) | -12.3 | 36.1 |
| GGGTATGGAAACGTACTC (.(((.(....).))).) | -13.4 | 30.7 |
| GATCAATTTTTGATC ((((((...)))))) | -33.6 | 45.9 |
| GATCCTCGACAGGATC ((((((....)))))) | -35.6 | 48.5 |
| GACCTAGGAAACTGGGTC ((((.((....)).)))) | -35 | 49.6 |
| GATCATTACGATGATC ((((((....)))))) | -34.9 | 48.5 |
| GATCTGATCCCAGATC ((((((....)))))) | -27.2 | 47 |
